Legend:
[1] = folding enthalpy; higher = less favourable; fluorescence melt of hairpins on a sequencing array, two-state fit; settings: sodium 0.088 M
How it was run: (§1)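 Cy3 fluorescence of library hairpins on a sequenced MiSeq flow cell, with annealed Cy3 and quencher oligos, was imaged in 50 mM Na-HEPES pH 8.0, 25 mM NaCl in 2.5 °C steps up to 60 °C. Signals were normalised to pre-quench Cy3 and to control variants. Melting temperature and folding enthalpy came from bootstrapped two-state fits, inverse-variance combined over four replicates. Fitted temperatures were raised by 9.35 °C to match UV melts.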

[2] = melting temperature; fluorescence melt of hairpins on a sequencing array, two-state fit, raised by 9.35 °C to match UV melts; settings: sodium 0.088 M
How it was run: as §1

| Sequence | folding enthalpy [1] | Tm [2] |
| --- | --- | --- |
| GATCTAATAATAGATC ((((((....)))))) | -22 kcal/mol | 35.5 °C |
| GATCTAATAGTAGATC ((((((....)))))) | -29.4 kcal/mol | 33.7 °C |
| GATCTAATATTAGATC ((((((....)))))) | -40.3 kcal/mol | 43.2 °C |
| GATCTAATGATAGATC ((((((....)))))) | -20.4 kcal/mol | 36.2 °C |
| GATCTAATGCTAGATC ((((((....)))))) | -29.5 kcal/mol | 36.5 °C |
| GATCTAATTGTAGATC ((((((....)))))) | -33 kcal/mol | 38.8 °C |
| GATCTACAATAGATC ((((((...)))))) | -18.8 kcal/mol | 36.7 °C |
| GATCTACAGATAGATC ((((((....)))))) | -26.6 kcal/mol | 37.3 °C |
| GATCTACCATTAGATC ((((((....)))))) | -33.2 kcal/mol | 37.9 °C |
| GATCTACCTATAGATC ((((((....)))))) | -35 kcal/mol | 40.5 °C |
| GATCTACCTGTAGATC ((((((....)))))) | -39.4 kcal/mol | 52.8 °C |
| GATCTACCTTAGATC ((((((...)))))) | -32 kcal/mol | 39.1 °C |
| GATCTACGAATAGATC ((((((....)))))) | -24 kcal/mol | 36.4 °C |
| GATCTACGATAGATC ((((((...)))))) | -19.9 kcal/mol | 35.4 °C |
| GATCTACGATTAGATC ((((((....)))))) | -27.4 kcal/mol | 34.9 °C |
| GATCTACGCCTAGATC ((((((....)))))) | -33.8 kcal/mol | 42.6 °C |
| GATCTACGCTTAGATC ((((((....)))))) | -35.4 kcal/mol | 43.4 °C |
| GATCTACGGATAGATC ((((((....)))))) | -23.4 kcal/mol | 37.8 °C |

| Sequence | folding enthalpy [1] | Tm [2] |
| --- | --- | --- |
| GATCTACTAATAGATC ((((((....)))))) | -27.3 kcal/mol | 38.9 °C |
| GATCTACTATAGATC ((((((...)))))) | -25.1 kcal/mol | 40.5 °C |
| GATCTACTCGTAGATC ((((((....)))))) | -50.1 kcal/mol | 53.8 °C |
| GATCTACTCTTAGATC ((((((....)))))) | -29.7 kcal/mol | 41.1 °C |
| GATCTACTGGTAGATC ((((((....)))))) | -43.6 kcal/mol | 52.8 °C |
| GATCTACTTATAGATC ((((((....)))))) | -29.4 kcal/mol | 43 °C |
| GATCTACTTGTAGATC ((((((....)))))) | -41.1 kcal/mol | 56.2 °C |
| GATCTACTTTTAGATC ((((((....)))))) | -33.1 kcal/mol | 39.8 °C |
| GATCTAGAATAGATC ((((((...)))))) | -37.4 kcal/mol | 49.9 °C |
| GATCTAGACCTAGATC ((((((....)))))) | -32.8 kcal/mol | 47.2 °C |
| GATCTAGACTTAGATC ((((((....)))))) | -39.3 kcal/mol | 47 °C |
| GATCTAGAGGTAGATC ((((((....)))))) | -24.4 kcal/mol | 35.1 °C |
| GATCTAGATGTAGATC ((((((....)))))) | -27.9 kcal/mol | 39.8 °C |
| GATCTAGATTAGATC ((((((...)))))) | -26.3 kcal/mol | 36.2 °C |
| GATCTAGCAATAGATC ((((((....)))))) | -39.6 kcal/mol | 47.6 °C |
| GATCTAGCATTAGATC ((((((....)))))) | -43.5 kcal/mol | 47.6 °C |
| GATCTAGCCCTAGATC ((((((....)))))) | -37 kcal/mol | 45.6 °C |
| GATCTAGCGTAGATC ((((((...)))))) | -29.1 kcal/mol | 37.7 °C |
